Hits are enriched below; roughly 2.1% of the tested compounds scored in any of these assays.
SUMO HTRF inh: blocks human SUMOylation mediated by UBC9 | AID 2006 | inhibition, % at 35 µM | P63279 | HTRF SUMOylation assay, SAE1/SAE2 + UBC9, in vitro | 290,000 tested, 0.36% active; in the data active = inhibition above about 50%, passing the limit was not always enough
Target sequence (P63279 whole entry, looked up): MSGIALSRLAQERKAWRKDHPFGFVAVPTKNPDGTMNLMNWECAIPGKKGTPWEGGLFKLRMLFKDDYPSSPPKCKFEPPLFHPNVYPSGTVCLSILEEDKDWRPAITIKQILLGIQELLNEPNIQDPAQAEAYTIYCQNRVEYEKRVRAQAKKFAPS
VIM-2 inhibitor: inhibitors of Pseudomonas aeruginosa VIM-2 metallo-beta-lactamase; purified VIM-2, nitrocefin hydrolysis, epi-absorbance fluorescence; inhibition, % at 5.6 µM; 290,000 tested, 0.89% active; AID 1527;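 active = inhibition above the mean of all tested compounds plus 3 SD, cutoff set per screening run, cut at about 7.5% in these data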;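 also: red hydrolysis product quenches plate fluorescence so inhibitors raise well fluorescence; 0% = enzyme with DMSO and 100% = DMSO without enzyme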
DNA FID counter-1: fluorescent intercalator displacement, NS3 helicase counter-screen; DNA fluorescent intercalator displacement, fluorescence; inhibition, % at 7.9 µM; 290,000 tested, 0.17% active; AID 1845;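 also: 0% = vehicle and 100% = reference compound; higher means more ethidium bromide displaced from hairpin DNA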
IMP-1 inh: inhibitors of Pseudomonas aeruginosa IMP-1 metallo-beta-lactamase; purified IMP-1, nitrocefin hydrolysis, epi-absorbance fluorescence; inhibition, % at 5.6 µM; 290,000 tested, 0.45% active; AID 1556;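 active = inhibition above the mean plus 3 SD of all compounds in the same screening run, cut at about 4.5% in these data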;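 also: 0% = IMP-1 with DMSO and 100% = DMSO wells lacking enzyme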
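System: Purified recombinant IMP-1 metallo-beta-lactamase enzyme | Measured by: Fluorescence quenching readout, ex 480/em 530 nm | Replication: Singlicate | Incubation: 15 min preincubation plus 25 min reaction at 25 °C | Evaluation: Percent inhibition from optical density relative to buffer-blank wells | Benchmarks: DMSO with and without IMP-1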
NS3 helicase inh: inhibitors of Hepatitis C virus NS3 helicase. NS3 helicase DNA unwinding, Cy5 molecular beacon fluorescence. inhibition, % at 10.9 µM. 290,000 tested, 0.56% active;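 active = inhibition above the mean of all tested compounds plus 3 SD, set per campaign, cut at about 35% in these data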;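 also: 0% = DMSO wells and 100% = thioflavine S control wells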
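Material: hepatitis C virus NS3 helicase domain fragment enzyme; measured by: Cy5 fluorescence, 0 and 60 min reads; control set: DMSO and thioflavine S; incubation: 60 min unwinding reaction at 25 °C after ATP addition; read-out basis: % inhibition from 60/0 min fluorescence ratio, DMSO 0%, thioflavine S 100%; repeats: singlicate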
NS3 hel confirm: HCV NS3 helicase inhibition, confirmation assay; NS3 helicase DNA unwinding, Cy5 molecular beacon fluorescence; shares compounds with NS3 helicase inh; 1,600 tested, 31% active; inhibition, % at 10.9 µM;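 active = inhibition above the mean of all tested compounds plus 3 SD, cutoff set per campaign, cut at about 36% in these data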
DNA FID counter-2: intercalator displacement, NS3 helicase counter-screen; inhibition, % at 7.9 µM; 1,600 tested, 4% active; shares compounds with NS3 helicase inh; DNA fluorescent intercalator displacement, fluorescence;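 also: 0% = vehicle and 100% = reference compound; higher means more displacement of ethidium bromide from the DNA hairpin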
DNA FID DR: DNA intercalator displacement in dose response | IC50, µM | 120 tested, under 10 active | fluorescent intercalator displacement from DNA, fluorescence | shares compounds with NS3 helicase inh; call rule not given here
Numbers without * were called inactive; nt = not tested or not shown. Rule as the data show it, unless noted: active = inhibition above about 37%; inactive = the rest.

SMILES	SUMO HTRF inh	VIM-2 inhibitor	DNA FID counter-1	IMP-1 inh	NS3 helicase inh	NS3 hel confirm	DNA FID counter-2	others
CC(NC(=O)/C=C/c1ccco1)c1nc2ccccc2n1Cc1cccc(Cl)c1 (stereo not given)	8	-5	-19	-6	36*	-10	-12
Cc1ccc(-c2nc3c(c(=O)c4ccccc4n3C)c(=O)n2Cc2ccco2)cc1	21	4	-39	1	38*	23	-6
CCOc1ccc(C(=O)NCC(=O)NC(C)CCc2ccccc2)cc1OCC (stereo not given)	-5	-3	-48	-2	32	nt	nt
CSc1nc(N)c2c3c(sc2n1)CN(C)CC3	10	7	-2	0	-4	nt	nt
CCNC(=O)COC(=O)c1cc(-c2ccco2)nc2ccccc12	44	0	-26	-2	29	nt	nt
O=c1n(Cc2ccc(Cl)cc2)c2sc3c(c2c2ncnn12)CCCC3	-13	-3	-4	-2	-4	nt	nt
Cc1cc(C)nc(N/N=C/C2=C(N3CCOCC3)C(=C\c3ccc(Cl)cc3)/CC2)n1	21	-1	-20	-2	36*	-6	-10
COc1ccccc1N1CCN(Cc2cc(=O)c(OCC#N)co2)CC1	13	-2	-5	-2	2	nt	nt
CCOc1ccc(N(CC(=O)NCc2ccc(F)cc2)C(=O)CCC(=O)Nc2nccs2)cc1	-4	-3	-47	-3	-2	nt	nt
O=CC1=C(N2CCOCC2)/C(=C/c2ccc(Cl)cc2)CC1	18	-2	-13	-2	8	nt	nt
O=c1[nH]n2c(=O)c3c([nH]c2c1N=Nc1cccc(C(F)(F)F)c1)CCCC3	-23	-1	-9	-3	64*	79*	20
COc1ccc(CCn2c(O)cc3nn(-c4nc5ccccc5s4)c(=O)c-3c2C)cc1	63*	-3	-30	-4	46*	78*	-17
Cn1c2ccccc2c2cc(/C=N/NC(=O)c3cc(O)ccc3O)ccc21	58*	-5	-10	-3	69*	24	12
O=c1cc(CSc2ccc(Cl)cc2)[nH]c2[nH]n(-c3ccccc3)c(=O)c12	27	-3	-16	-2	40*	53*	-5	DNA FID DR=>79
COc1ccc2nc3ccccc3nc2c1N	93	-1	-7	-3	50*	-9	7
CC(C)Oc1cc2oc(=O)c3c(c2cc1Cl)CCC3	4	-1	-1	-3	-4	nt	nt
Cc1ccc(NC(=S)N2CCOCC2)cc1	-3	-1	3	-4	-10	nt	nt
CC(=O)OCCc1[nH]c2ccccc2c1C	-4	0	-21	-2	52*	-16	2
CCCOc1ccc(C(=O)NCCC(=O)NCCCC(=O)O)cc1	-14	-4	-2	-2	0	nt	nt
COc1ccc(-n2c(Cc3cccn3C)nnc2SCC(=O)Nc2ccc3c(c2)OCO3)cc1	-7	-2	-27	-3	45*	-15	-28
COc1ccc(S(=O)(=O)/N=C2/NC(=O)/C(=C/c3ccco3)S2)cc1	40	-5	-21	-1	37*	78*	-2	DNA FID DR=>79
Cc1nnc(SCC2=C(C(=O)O)N3C(=O)C(NC(=O)C(C)n4nc(C(F)(F)F)cc4C)C3SC2)s1 (stereo not given)	6	1	-39	1	40*	30	-22
CCC(=O)Nc1ccc2nc3c(=O)[nH]c(=S)[nH]c3nc2c1	26	-6	0	-3	39*	-21	5
Cn1cccc1CC(=O)NNC(=S)Nc1ccc(Cl)cc1	-14	-4	-20	-3	36*	-9	10
Cn1c(=O)[nH]c(=O)c2cc(C(=O)c3cc(F)ccc3O)cnc21	34	2	-4	-2	9	nt	nt
SMILES	SUMO HTRF inh	VIM-2 inhibitor	DNA FID counter-1	IMP-1 inh	NS3 helicase inh	NS3 hel confirm	DNA FID counter-2	others
CCN(CC)c1ccc2nc3ccccc3[n+](CC)c2c1	-135	11*	31	-9	57*	99*	51*
CC(=O)c1cc2c(cc1NC(=O)c1ccccc1C)OCO2	10	-3	-4	-3	12	nt	nt
CCOC(=O)c1sc2nc3c(SCCC(=O)O)cc(C(=O)c4cc(OC)ccc4O)cn3c(=O)c2c1C	74*	-4	-14	-1	40*	83*	14	DNA FID DR=>79
CCCCNC(=O)[C@H]1C[C@H]1[C@@H](O)[C@H](CO)NC(=O)[C@H](CC(C)C)NC(=O)OC(C)(C)C	9	-1	-26	-2	36*	5	-36
Cc1ccc(S(=O)(=O)Nc2nc3ccccc3nc2NCc2ccco2)cc1	3	1	-9	-2	36*	40*	-1
CCCCCOc1ccc(C2C(C(=O)c3ccc(C)o3)=C(O)C(=O)N2c2cc(C)on2)cc1 (stereo not given)	-9	1	-50	-1	63*	162*	-39	DNA FID DR=>79
Cc1cc([N+](=O)[O-])cc2c1NC(c1ccccn1)C1CC=CC21 (stereo not given)	22	-1	-2	-1	9	nt	nt
Cc1nn(-c2ccccc2)c2nc(-c3ccco3)cc(C(=O)O)c12	28	0	-3	-3	42*	67*	-9
Cc1cccc(C)c1NC(=O)CSc1nnc(C2CCCCC2)o1	1	-4	-23	-3	0	nt	nt
O=C(O)Cc1ccc(N=Nc2c(O)c(C(=O)O)cc3ccccc23)cc1	28	-5	-12	-4	42*	64*	-7
Cc1c(C)c2ccc(OC(C)C(=O)NCc3ccccn3)cc2oc1=O (stereo not given)	11	0	-22	-4	14	nt	nt
O=C1OC(c2ccccc2)=N/C1=C\C=C\c1ccco1	15	1	-15	-3	21	nt	nt
COc1ccc(CCNC(=O)/C=C/c2ccco2)cc1	4	-5	-23	-4	41*	-22	6
O=C1NN(c2ccccc2)C(=O)/C1=C/c1ccc(-c2ccc(C(=O)O)cc2)o1	-5	-1	-15	-3	0	nt	nt
Cc1ccccc1-n1c(C)cc(/C=C2/C(=N)N3C(c4ccccc4)=CSC3=NC2=O)c1C	6	-3	-9	-1	40*	8	-11
Cc1ccc(/C=C/C(=O)O)cc1S(=O)(=O)N1CCc2ccccc21	2	-2	-31	-3	11	nt	nt
COCCNC(=O)Cc1c(C)c2c(cc(C)c3c(C(C)(C)C)coc32)oc1=O	20	0	-38	-5	0	nt	nt

Bioassay records (PubChem)
